According to ChEMBL document CHEMBL1138990, “Diadenosine and diuridine poly(borano)phosphate analogues: synthesis, chemical and enzymatic stability, and activity at P2Y1 and P2Y2 receptors” (J Med Chem, 2006):
pEC50: −log10 of the molar value.

What was measured:
Format in all cases: functional, cell-based
P2Y purinoceptor 1 [1] = molecular target: P2Y purinoceptor 1 (Rattus norvegicus, UniProt P49651); test: Activity against rat P2Y1-GFP transfected in HEK293 cells by intracellular calcium increase
Sequence of P2Y purinoceptor 1 (Rattus norvegicus, UniProt P49651) (P49651 whole entry, the tested form may be a part): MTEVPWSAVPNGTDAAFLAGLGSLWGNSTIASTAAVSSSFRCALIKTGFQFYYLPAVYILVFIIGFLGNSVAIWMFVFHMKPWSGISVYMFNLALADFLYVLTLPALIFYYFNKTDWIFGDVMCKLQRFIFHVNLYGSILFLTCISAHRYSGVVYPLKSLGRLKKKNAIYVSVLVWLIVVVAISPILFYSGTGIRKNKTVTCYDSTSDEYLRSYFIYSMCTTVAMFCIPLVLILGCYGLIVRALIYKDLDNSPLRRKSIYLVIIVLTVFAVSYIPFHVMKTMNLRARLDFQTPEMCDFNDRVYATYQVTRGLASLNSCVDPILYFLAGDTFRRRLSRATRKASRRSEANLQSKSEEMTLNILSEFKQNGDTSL
Summary of the method: (§1)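 HEK 293 cells stably expressing rat P2Y1-GFP or P2Y2-GFP (C-terminal GFP), transfected with DOTAP and selected with 1 mg/mL G418. Grown in DMEM/Ham's F12 with 10% FCS on PLL coverslips and measured after 3 days. Loaded with 2 µM Fura-2/AM for 30 min, then superfused with NaHBS at 37 °C with agonist for 1 min. Single-cell 340/380 nm ratio; mean ± SD, ≥50 cells.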

P2Y purinoceptor 1 [2] = molecular target: P2Y purinoceptor 1 (Homo sapiens, UniProt P47900); test: Activity against human P2Y1-GFP expressed in 1321N1 cells by intracellular calcium increase
Sequence of P2Y purinoceptor 1 (Homo sapiens, UniProt P47900) (P47900 whole entry, the tested form may be a part): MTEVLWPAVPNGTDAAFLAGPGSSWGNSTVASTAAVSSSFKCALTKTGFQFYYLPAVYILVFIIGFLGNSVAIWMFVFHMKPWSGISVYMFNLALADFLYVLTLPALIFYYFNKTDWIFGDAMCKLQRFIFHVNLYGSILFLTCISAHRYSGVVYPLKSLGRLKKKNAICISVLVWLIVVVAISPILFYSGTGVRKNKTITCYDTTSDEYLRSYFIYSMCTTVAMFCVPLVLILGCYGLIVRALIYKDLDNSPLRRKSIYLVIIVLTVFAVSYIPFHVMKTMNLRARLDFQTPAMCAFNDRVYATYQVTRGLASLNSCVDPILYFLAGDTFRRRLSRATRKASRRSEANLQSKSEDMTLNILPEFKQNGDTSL
Summary of the method: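 hP2Y1-GFP (C-terminal tag) stably transfected into 1321N1 cells, which lack endogenous P2Y receptors; selected with 1 mg/mL G418. Cells grown in DMEM with 5% FCS under 10% CO2 at 37 °C on PLL-coated coverslips. Loaded with 2 µM Fura-2/AM for 30 min in NaHBS pH 7.4, then superfused at 37 °C with agonist for 1 min. Read-out is single-cell 340/380 nm fluorescence ratio; mean ± SD from ≥50 cells.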

P2Y purinoceptor 2 = P2Y purinoceptor 2 (Rattus norvegicus, UniProt P41232); test: Activity against rat P2Y2-GFP transfected in HEK293 cells by intracellular calcium increase; conditions: for pEC50: read-out: EC50; summary of the method: as §1
Sequence of P2Y purinoceptor 2 (P41232 whole entry): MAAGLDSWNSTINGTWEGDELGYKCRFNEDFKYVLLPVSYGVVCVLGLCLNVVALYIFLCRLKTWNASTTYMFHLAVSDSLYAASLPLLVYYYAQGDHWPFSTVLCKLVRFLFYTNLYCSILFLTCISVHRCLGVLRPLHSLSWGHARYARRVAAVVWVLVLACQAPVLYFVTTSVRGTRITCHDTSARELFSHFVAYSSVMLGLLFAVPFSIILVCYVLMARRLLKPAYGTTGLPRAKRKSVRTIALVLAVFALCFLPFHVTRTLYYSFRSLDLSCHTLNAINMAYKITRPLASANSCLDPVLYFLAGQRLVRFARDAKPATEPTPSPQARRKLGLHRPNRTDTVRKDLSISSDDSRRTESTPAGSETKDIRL

Structure (SMILES)	pEC50 (P2Y purinoceptor 1 [1])	also measured
BP(=O)(OP(=O)(O)OC[C@H]1O[C@@H](n2ccc(=O)[nH]c2=O)[C@H](O)[C@@H]1O)OP(=O)(O)OC[C@H]1O[C@@H](n2ccc(=O)[nH]c2=O)[C@H](O)[C@@H]1O.CCCCN(CCCC)CCCC.CCCCN(CCCC)CCCC.CCCCN(CCCC)CCCC		pEC50 (P2Y purinoceptor 1 [2]): 6.10; EC50 (P2Y purinoceptor 2; hek293): Not Active
BP(=O)(OP(=O)(O)OP(=O)(O)OC[C@H]1O[C@@H](n2cnc3c(N)ncnc32)[C@H](O)[C@@H]1O)OP(=O)(O)OP(=O)(O)OC[C@H]1O[C@@H](n2cnc3c(N)ncnc32)[C@H](O)[C@@H]1O.CCCCN(CCCC)CCCC.CCCCN(CCCC)CCCC.CCCCN(CCCC)CCCC.CCCCN(CCCC)CCCC.CCCCN(CCCC)CCCC	7.20	
BP(=O)(OP(=O)(O)OP(=O)(O)OC[C@H]1O[C@@H](n2ccc(=O)[nH]c2=O)[C@H](O)[C@@H]1O)OP(=O)(O)OP(=O)(O)OC[C@H]1O[C@@H](n2ccc(=O)[nH]c2=O)[C@H](O)[C@@H]1O.CCCCN(CCCC)CCCC.CCCCN(CCCC)CCCC.CCCCN(CCCC)CCCC.CCCCN(CCCC)CCCC.CCCCN(CCCC)CCCC		pEC50 (P2Y purinoceptor 1 [2]): 6.10; pEC50 (P2Y purinoceptor 2): < 5.15
O=c1ccn([C@@H]2O[C@H](COP(=O)(O)OP(=O)(O)OP(=O)(O)O)[C@@H](O)[C@H]2O)c(=O)[nH]1 [URIDINE TRIPHOSPHATE]		pEC50 (P2Y purinoceptor 2): 6.89

Now from value to compound, other results behind:

pEC50 (P2Y purinoceptor 1 [1])	Structure (SMILES)	also measured
6.05	BP(=O)(OP(=O)(O)OC[C@H]1O[C@@H](n2cnc3c(N)ncnc32)[C@H](O)[C@@H]1O)OP(=O)(O)OC[C@H]1O[C@@H](n2cnc3c(N)ncnc32)[C@H](O)[C@@H]1O.CCCCN(CCCC)CCCC.CCCCN(CCCC)CCCC.CCCCN(CCCC)CCCC	
7.22	Nc1ncnc2c1ncn2[C@@H]1O[C@H](COP(=O)(O)OP(=O)(O)OP(=O)(O)OC[C@H]2O[C@@H](n3cnc4c(N)ncnc43)[C@H](O)[C@@H]2O)[C@@H](O)[C@H]1O	
7.00	CSc1nc(N)c2ncn([C@@H]3O[C@H](COP(=O)(O)OP(=O)(O)O)[C@@H](O)[C@H]3O)c2n1	
≤ 5.30	Nc1ncnc2c1ncn2[C@@H]1O[C@H](COP(=O)(O)OP(=O)(O)OP(=O)(O)OP(=O)(O)OP(=O)(O)OC[C@H]2O[C@@H](n3cnc4c(N)ncnc43)[C@H](O)[C@@H]2O)[C@@H](O)[C@H]1O	
